Test results from ChEMBL document CHEMBL1137362, “Synthesis and radioligand binding studies of methoxylated 1,2,3,4-tetrahydroisoquinolinium derivatives as ligands of the apamin-sensitive Ca2+-activated K+ channels” (J Med Chem, 2006).

What was measured:
[1] = biological target: Small conductance calcium-activated potassium channel (Rattus norvegicus) (UniProt P70604+P70606+P70605); assay: Displacement of [125I]apamin from Wistar rat cortical apamin-sensitive site at 10 uM; assay type: protein assay
Outline: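 Single-concentration screen at 10 µM: rat cortical synaptosomes (0.2 mg protein/mL) with 10 pM 125I-apamin, 1 h at 0 °C, Tris-HCl pH 7.5 buffer with 5.4 mM KCl and 0.1% BSA. Percent of specific radioligand binding displaced is reported; nonspecific binding defined with 0.1 µM apamin; filtration and scintillation counting; n = 3.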

[2] = biological target: Small conductance calcium-activated potassium channel (Rattus norvegicus, UniProt P70604+P70606+P70605); assay: Displacement of [125I]apamin from Wistar rat cortical apamin-sensitive site; assay type: protein assay
Rattus norvegicus [3] = organism: Rattus norvegicus; assay: Blockade of apamin-sensitive AHP in Wistar rat dopaminergic neurons by electrophysiology assay; assay type: functional, organism-based; conditions: Neuron
Outline: (§1)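 Intracellular bridge-balance recording of the apamin-sensitive AHP in dopaminergic neurons; drugs dissolved in water. IC50 obtained by fitting E = Emax/[1 + (IC50/x)h]; percent AHP block reported at 100 µM; means ± SEM, n = 3.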

Rattus norvegicus [4] = organism: Rattus norvegicus; assay: Blockade of apamin-sensitive AHP in Wistar rat dopaminergic neurons by electrophysiology assay at 100 uM; assay type: functional, organism-based; conditions: neuron; outline: as §1

| SMILES | Activity [1] | other results |
| --- | --- | --- |
| COc1ccc(CC2c3c(cc(OC)c(OC)c3OC)CC[N+]2(C)C)cc1OC.[I-] (stereo unspecified) | 72% | Ki [2]: 0.73 µM; IC50 (Rattus norvegicus [3]): 9 µM |
| COc1cc2c(cc1OC)C(CC(C)C)N(C)CC2 (stereo unspecified) | 0% |  |
| COc1ccc(CC2c3c(ccc(OC)c3OC)CC[N+]2(C)C)cc1OC (stereo unspecified) | 24% |  |
| COc1cc2c(c(OC)c1)C(Cc1ccc3ccccc3c1)N(C)CC2 (stereo unspecified) | 0% |  |
| COc1ccc(C[C@H]2c3cc(OC)c(OC)cc3CC[N+]2(C)C)cc1OC.[I-] [LAUDANOSINE METHIODIDE] |  | Ki [2]: 1.3 µM; IC50 (Rattus norvegicus [3]): 15 µM |
| COc1cc2c(c(OC)c1OC)C(Cc1ccc3ccccc3c1)N(C)CC2 (stereo unspecified) | 0% |  |
| COc1ccc(CC2c3c(cc(OC)c(OC)c3OC)CCN2C)cc1OC (stereo unspecified) | 27% | Inhibition (Rattus norvegicus [4]): 51.9% |
| COc1ccc(CC2c3c(ccc(OC)c3OC)CCN2C)cc1OC (stereo unspecified) | 3% |  |
| COc1ccc2c(c1OC)C(=O)O[C@@H]2[C@H]1c2c(cc3c(c2OC)OCO3)CC[N+]1(C)C.[I-] |  | Ki [2]: 3.6 µM |
| COc1cc2c(cc1OC)C(Cc1ccc3ccccc3c1)N(C)CC2 (stereo unspecified) | 6% |  |
| COc1cc2c(c(OC)c1)C(Cc1ccc3ccccc3c1)[N+](C)(C)CC2 (stereo unspecified) | 2% |  |
| COc1cc2c(c(OC)c1)C(Cc1ccc(OC)c(OC)c1)[N+](C)(C)CC2 (stereo unspecified) | 20% |  |
| COc1cc2c(c(OC)c1)C(Cc1ccc(OC)c(OC)c1)N(C)CC2 (stereo unspecified) | 0% |  |
| COc1cc2c(c(OC)c1OC)C(Cc1ccc3ccccc3c1)[N+](C)(C)CC2.[I-] (stereo unspecified) | 53% | Ki [2]: 2.2 µM |
| COc1ccc2c(c1OC)C(Cc1ccc3ccccc3c1)N(C)CC2 (stereo unspecified) | 0% |  |
| COc1ccc2c(c1OC)C(Cc1ccc3ccccc3c1)[N+](C)(C)CC2 (stereo unspecified) | 18% |  |
| COc1ccc(CCC2c3cc(OC)c(OC)cc3CC[N+]2(C)C)cc1OC.[I-] (stereo unspecified) | 32% | Ki [2]: 5.4 µM |
| CCCC1c2cc(OC)c(OC)cc2CC[N+]1(C)C (stereo unspecified) | 6% |  |
| COc1cc2c(cc1OC)C(Cc1ccc3ccccc3c1)[N+](C)(C)CC2.[I-] (stereo unspecified) | 70% | Ki [2]: 0.91 µM |
| CCCC1c2cc(OC)c(OC)cc2CCN1C (stereo unspecified) | 0% |  |
| COc1ccc(CCC2c3cc(OC)c(OC)cc3CCN2C)cc1OC (stereo unspecified) | 11% |  |
| COc1cc2c(cc1OC)C(CC(C)C)[N+](C)(C)CC2 (stereo unspecified) | 0% |  |
| CN1CCc2ccccc2C1Cc1ccc2ccccc2c1 (stereo unspecified) | 0% |  |
| C[N+]1(C)CCc2ccccc2C1Cc1ccc2ccccc2c1 (stereo unspecified) | 1% |  |
